In ChEMBL document CHEMBL4177588, “Synthesis, biological evaluation, and metabolic stability of chlorogenic acid derivatives possessing thiazole as potent inhibitors of α-MSH-stimulated melanogenesis” (Bioorg Med Chem Lett, 2017):

Experiments:
[1] = Drug metabolism in human liver S9 fraction treated with 4-(Benzo[d][1,3]dioxol-5-yl)-N-(4-(trifluoromethyl)benzyl)thiazol-2-amine assessed as metabolite formation at 1 uM pretreated for 5 mins followed by NADPH/UDPGA/ PAPS addition by Q-TOF LC-MS/MS analysis; format: ADME, subcellular; details: s9, 1 µM
In short: (§1)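 Human liver S9 fraction (1 mg/mL) in 50 mM Tris buffer, pH 7.5, fortified with NADPH (1 mM), UDPGA and PAPS to support oxidative, glucuronidation and sulfation pathways. Parent loss and metabolites were analysed by Q-TOF LC-MS/MS.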

[2] = system: B16; assay: Inhibition of alpha-MSH stimulated melanogenesis in mouse B16 cells; format: functional, cell-based
[3] = Drug metabolism in human liver S9 fraction assessed as SULT-mediated compound sulfation by measuring M3 formation at 1 uM pretreated for 5 mins followed by NADPH/UDPGA/ PAPS addition by Q-TOF LC-MS/MS analysis; format: ADME, subcellular; details: s9, 1 µM; in short: as §1
[4] = Drug metabolism in human liver S9 fraction assessed as UGT-mediated compound glucuronidation by measuring M4 formation at 1 uM pretreated for 5 mins followed by NADPH/UDPGA/ PAPS addition by Q-TOF LC-MS/MS analysis; format: ADME, subcellular; details: s9, 1 µM; in short: as §1
[5] = Drug metabolism in human liver S9 fraction assessed as compound oxidation by measuring (4-Benzo[1,3]dioxol-5-yl-1-oxo-thiazol-2-yl)-(4-trifluoromethyl-benzyl)-amine formation at 1 uM pretreated for 5 mins followed by NADPH/UDPGA/ PAPS addition by Q-TOF LC-MS/MS analysis; format: ADME, subcellular; details: s9, 1 µM; in short: as §1
[6] = Half-life in human liver S9 fraction at 1 uM pretreated for 5 mins followed by NADPH/UDPGA/ PAPS addition by Q-TOF LC-MS/MS analysis; format: ADME, subcellular; in short: as §1
[7] = Drug metabolism in human liver S9 fraction assessed as compound oxidation by measuring 4-[2-(4-Trifluoromethyl-benzylamino)-thiazol-4-yl]-benzene-1,2-diol formation at 1 uM pretreated for 5 mins followed by NADPH/UDPGA/ PAPS addition by Q-TOF LC-MS/MS analysis; format: ADME, subcellular; details: s9, 1 µM; in short: as §1
[8] = Drug metabolism in human liver S9 fraction assessed as SULT-mediated compound sulfation by measuring M1 formation at 1 uM pretreated for 5 mins followed by NADPH/UDPGA/ PAPS addition by Q-TOF LC-MS/MS analysis; format: ADME, subcellular; details: s9, 1 µM; in short: as §1
[9] = Drug metabolism in human liver S9 fraction assessed as UGT-mediated compound glucuronidation by measuring M2 formation at 1 uM pretreated for 5 mins followed by NADPH/UDPGA/ PAPS addition by Q-TOF LC-MS/MS analysis; format: ADME, subcellular; details: s9, 1 µM; in short: as §1
[10] = Drug metabolism in human liver microsomes assessed as compound oxidation at 1 uM measured after 5 mins in absence of NADPH by Q-TOF LC-MS/MS analysis; format: ADME, microsome

| Structure (SMILES) | IC50 [2] [µM] | further results |
| --- | --- | --- |
| FC(F)(F)c1ccccc1CNc1nc(-c2ccc3c(c2)OCO3)cs1 | 9.6 |  |
| FC(F)(F)c1ccc(CNc2nc(-c3ccc4c(c3)OCO4)cs2)cc1 | 0.9 | Drug metabolism [3]: Metabolite_Detected; Drug metabolism [4]: Metabolite_Detected; Drug metabolism [5]: Metabolite_Detected; half-life at 1 µM [6]: 69.3 min; Drug metabolism [7]: Metabolite_Detected |
| Oc1ccc(-c2csc(NCc3ccccc3)n2)cc1O | 2.1 |  |
| Oc1ccc(-c2csc(NCc3ccc(Cl)cc3)n2)cc1O | 11.5 |  |
| c1ccc(CNc2nc(-c3ccc4c(c3)OCO4)cs2)cc1 | 11.1 |  |
| Clc1ccc(CNc2nc(-c3ccc4c(c3)OCO4)cs2)cc1 | 37.9 |  |
| Oc1ccc(-c2csc(NCc3cccc(C(F)(F)F)c3)n2)cc1O | 1.8 |  |
| Clc1cccc(CNc2nc(-c3ccc4c(c3)OCO4)cs2)c1 | 13.2 |  |
| O=C(/C=C/c1ccc(O)c(O)c1)NCc1ccc(C(F)(F)F)cc1 |  | Drug metabolism [8]: Metabolite_Detected; Drug metabolism [9]: Metabolite_Detected; Drug metabolism [10]: Metabolite_Detected; half-life at 1 µM [6]: 5 min |
| [O-][s+]1cc(-c2ccc3c(c2)OCO3)nc1NCc1ccc(C(F)(F)F)cc1 (stereo not given) |  | Drug metabolism [1]: Metabolite_Detected |

Further lines, with some results ahead:

| IC50 [2] [µM] | Structure (SMILES) | further results |
| --- | --- | --- |
| 32.7 | Oc1ccc(-c2csc(NCc3ccc(C(F)(F)F)cc3)n2)cc1O | Drug metabolism [1]: Metabolite_Detected |
| 12.4 | Clc1ccccc1CNc1nc(-c2ccc3c(c2)OCO3)cs1 |  |
| 15.3 | FC(F)(F)c1cccc(CNc2nc(-c3ccc4c(c3)OCO4)cs2)c1 |  |
| > 50 | Oc1ccc(-c2csc(NCc3cccc(Cl)c3)n2)cc1O |  |
| 2 | Oc1ccc(-c2csc(NCc3ccccc3Cl)n2)cc1O |  |
| 2.6 | Oc1ccc(-c2csc(NCc3ccccc3C(F)(F)F)n2)cc1O |  |
